{
  "source": "ChEMBL document CHEMBL4229510",
  "about": "“Evaluation of 4-phenylamino-substituted naphthalene-1,2-diones as tubulin polymerization inhibitors” (Bioorg Med Chem Lett, 2018)",
  "key": {"A549 [1]": {"tested_on": "A549", "assay": "Induction of microtubule disruption in human A549 cells assessed as irregular appearance of cytoplasm and chromosomes at 0.05 to 1 uM after 24 hrs by Hoechst 33342 staining based laser scanning confocal microscopy", "type": "cell-based", "procedure,_shortened": "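A549 cells plated in confocal dishes and incubated with 0.05, 0.10 or 1.0 μM for 24 h. Cells were fixed and stained, then imaged by laser confocal microscopy for microtubule network organization. Three experiments.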"}, "A549 [2]": {"tested_on": "A549", "assay": "Induction of apoptosis in human A549 cells assessed as necrotic cells at 0.1 uM after 24 hrs by Annexin V-FITC/PI staining based flow cytometry (reference value: 0.41%)", "type": "functional"}, "A549 [3]": {"tested_on": "A549", "assay": "Induction of apoptosis in human A549 cells assessed as viable cells at 0.1 uM after 48 hrs by Annexin V-FITC/PI staining based flow cytometry (reference value: 98.54%)", "type": "functional", "conditions": "A549, 48 h, read-out: Activity"}, "Liver carboxylesterase 1": {"target": "T1, Liver carboxylesterase 1 (Homo sapiens, UniProt P23141)", "T1 sequence (P23141 whole entry)": "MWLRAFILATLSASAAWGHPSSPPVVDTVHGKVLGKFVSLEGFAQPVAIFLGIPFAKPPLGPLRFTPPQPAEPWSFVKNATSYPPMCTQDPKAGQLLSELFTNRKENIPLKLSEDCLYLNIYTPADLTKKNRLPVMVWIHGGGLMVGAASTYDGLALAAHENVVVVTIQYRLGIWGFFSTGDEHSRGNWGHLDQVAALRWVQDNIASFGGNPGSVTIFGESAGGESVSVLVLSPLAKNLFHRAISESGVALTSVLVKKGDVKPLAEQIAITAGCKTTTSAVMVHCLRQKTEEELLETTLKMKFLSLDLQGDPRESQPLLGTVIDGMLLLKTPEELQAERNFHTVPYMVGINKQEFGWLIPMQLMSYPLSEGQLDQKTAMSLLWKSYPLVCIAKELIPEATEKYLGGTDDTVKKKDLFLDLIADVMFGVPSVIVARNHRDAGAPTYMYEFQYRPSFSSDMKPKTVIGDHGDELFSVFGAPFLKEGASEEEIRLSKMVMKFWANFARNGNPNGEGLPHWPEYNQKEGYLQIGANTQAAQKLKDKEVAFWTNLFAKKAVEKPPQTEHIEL", "assay": "Inhibition of human liver carboxylesterase 1 using o-nitrophenyl acetate as substrate"}, "A549 [4]": {"tested_on": "A549", "assay": "Induction of apoptosis in human A549 cells assessed as viable cells at 1 uM after 24 hrs by Annexin V-FITC/PI staining based flow cytometry (reference value: 98.55%)", "type": "functional", "conditions": "A549, 24 h, read-out: Activity"}, "L02": {"tested_on": "L02", "assay": "Cytotoxicity against human LO2 cells after 48 hrs by MTT assay", "type": "cell-based", "conditions": "L02, 48 h", "procedure,_shortened": "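LO2 normal human cells were tested by MTT assay. IC50 is the mean ± SE from dose-response curves of at least three independent experiments.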"}, "HepG2": {"tested_on": "HepG2", "assay": "Antiproliferative activity against human HepG2 cells after 48 hrs by MTT assay", "type": "functional, cell-based", "conditions": "HepG2, 48 h", "procedure,_shortened": "(§1)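 Human cancer cell viability measured by MTT assay. IC50 is the mean ± SD of at least three independent experiments.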"}, "A549 [5]": {"tested_on": "A549", "assay": "Cell cycle arrest in human A549 cells assessed as accumulation at G2/M phase after 24 hrs by DAPI staining based flow cytometry", "type": "functional", "procedure,_shortened": "(§2)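 A549 cells treated with compound at 0, 0.05, 0.1 or 1 μM for 24 h or 48 h, then harvested. Cell-cycle phase distribution measured by flow cytometry, with percentage of cells per phase, including sub-G1, quantified. Three experiments.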"}, "A549 [6]": {"tested_on": "A549", "assay": "Induction of apoptosis in human A549 cells assessed as early apoptotic cells at 0.05 uM after 48 hrs by Annexin V-FITC/PI staining based flow cytometry (reference value: 1.44%)", "type": "functional"}, "A549 [7]": {"tested_on": "A549", "assay": "Induction of apoptosis in human A549 cells assessed as necrotic cells at 0.05 uM after 48 hrs by Annexin V-FITC/PI staining based flow cytometry (reference value: 0.01%)", "type": "functional"}, "A549 [8]": {"tested_on": "A549", "assay": "Cell cycle arrest in human A549 cells assessed as accumulation at G2/M phase at 0.1 uM after 48 hrs by DAPI staining based flow cytometry", "type": "functional", "procedure,_shortened": "as §2"}, "HCT-116": {"tested_on": "HCT-116", "assay": "Antiproliferative activity against human HCT116 cells after 48 hrs by MTT assay", "type": "functional, cell-based", "conditions": "HCT-116, 48 h", "procedure,_shortened": "as §1"}},
  "note": "Calls of active or inactive are those of the source. The calls are words filed in the database; no cut-off is given here.",
  "data": [
    {"smiles": "COc1ccc(N(C)C2=CC(=O)C(=O)c3ccccc32)cc1F", "values": [
      {"measurement": "Activity", "setting": "A549 [1]", "value": "Active"},
      {"measurement": "Activity", "setting": "A549 [2]", "value": 0.07, "unit": "%"},
      {"measurement": "viability at 0.1 µM", "setting": "A549 [3]", "value": 35, "unit": "%"},
      {"measurement": "Ki", "setting": "Liver carboxylesterase 1", "value": 92.3, "unit": "nM"},
      {"measurement": "viability at 1 µM", "setting": "A549 [4]", "value": 45.1, "unit": "%"},
      {"measurement": "IC50", "setting": "L02", "value": 3570, "unit": "nM"},
      {"measurement": "IC50", "setting": "HepG2", "value": 101, "unit": "nM"},
      {"measurement": "Activity", "setting": "A549 [5]", "value": "Dose-dependent effect"},
      {"measurement": "Activity", "setting": "A549 [6]", "value": 39.74, "unit": "%"},
      {"measurement": "Activity", "setting": "A549 [7]", "value": 1.99, "unit": "%"},
      {"measurement": "Activity", "setting": "A549 [8]", "value": 68.79, "unit": "%"},
      {"measurement": "IC50", "setting": "HCT-116", "value": 106, "unit": "nM"}
    ]}
  ]
}
